The test system of data set [1] is HeLa. As to the kind of experiment: Antiproliferative activity against human HeLa cells assessed as growth inhibition measured after 48 hrs by sulforhodamine B assay. The class given is functional. The gist of the method:
(§1)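 HeLa cells exposed to compound for 48 h, then growth measured by sulforhodamine B (SRB) staining. GI50 (50% growth inhibition), TGI (total growth inhibition) and LC50 (50% cytotoxicity) were read from concentration–response data. Values are average ± SEM, n = 3–5.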

Data set [2] relates to BT-549. Briefly: Cytotoxicity against human BT-549 cells assessed as concentration required for complete reduction in cell viability incubated for 48 hrs by sulforhodamine B assay. The format is functional. The gist of the method: (§2)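 Breast lines were tested in a 48 h SRB assay: four molecularly diverse triple-negative lines plus nontumorigenic MCF 10A, with MCF 10A tested up to 50 μM. LC50 values came from concentration–response curves. Complete cytotoxicity was taken as the concentration giving full cell kill after 48 h incubation.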
(The SRB assay estimates cell density from bound dye.)

The test system of a further data set is MDA-MB-231. Briefly: Cytotoxicity against human MDA-MB-231 cells assessed as reduction in cell viability measured after 48 hrs by sulforhodamine B assay. The format is functional. The gist of the method:
as §2

For data set [3], the target named is T1, Tubulin (Homo sapiens) (UniProt P68371+Q9H4B7+P0DPH7+P68366+Q13509+Q71U36+P04350+Q3ZCM7+P07437+P68363+Q9BQE3+Q6PEY2+Q13885+Q9BVA1+Q9BUF5). As to the kind of experiment: Induction of microtubule destabilization in human BT-549 cells assessed as loss of microtubule network at 100 nM incubated for 6 hrs by indirect immunofluorescence assay. The format is cell-based. The essentials:
(§3)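 BT-549 cells were treated for 6 h with compound or DMSO vehicle. Microtubules were then visualised by immunofluorescence with a β-tubulin antibody, scoring microtubule loss or bundling.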

Data set [4] is filed under the species Sus scrofa. As to the kind of experiment: Inhibition of porcine brain tubulin polymerization assessed as reduction in rate and extent of tubulin polymerization at 5 to 10 uM by turbidimetric assay. Particulars: dose microM 5-10. The gist of the method: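 Purified porcine brain tubulin (20 μM) was incubated with a range of compound concentrations. Polymerization was monitored turbidimetrically after shift to 37 °C.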

In a further data set the test system is HCC1937. Briefly: Cytotoxicity against human HCC1937 cells assessed as reduction in cell viability measured after 48 hrs by sulforhodamine B assay. The settings on record: read-out: LC50 (the source's name). The format is functional. The gist of the method:
as §2

Data set [5] concerns the target T1, Tubulin (Homo sapiens). Briefly: Induction of microtubule stabilization in human BT-549 cells assessed as bundling of microtubule network at 1 microM incubated for 6 hrs by indirect immunofluorescence assay. The format is cell-based. The gist of the method:
as §3

For data set [6], the species on record is Sus scrofa. As to the kind of experiment: Inhibition of porcine brain tubulin polymerization assessed as reduction in rate and extent of tubulin polymerization at 20 uM by turbidimetric assay. The gist of the method:
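Purified porcine brain tubulin (20 μM) was incubated with 20 μM compound or DMSO vehicle. Polymerization was monitored turbidimetrically after shift to 37 °C.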

The subject of data set [7] is HeLa. Briefly: Cytotoxicity against human HeLa cells assessed as reduction in cell viability measured after 48 hrs by sulforhodamine B assay. The settings on record: read-out: LC50 (the source's name). The format is functional. The essentials: as §1
For data set [8], the system named is BT-549. Briefly: Cytotoxicity against human BT-549 cells assessed as reduction in cell viability measured after 48 hrs by sulforhodamine B assay. Particulars: read-out: LC50 (the source's name). The class given is functional. The essentials: as §2
A further data set relates to OVCAR-5. As to the kind of experiment: Antiproliferative activity against human OVCAR-5 cells assessed as reduction in cell growth at 0.01 to 10 uM incubated for 48 hrs by SRB assay. Particulars: dose microM 0.01-10, time 48.0 hrs. The format is functional, cell-based.
For data set [9], the system named is SK-OV-3. As to the kind of experiment: Antiproliferative activity against human SKOV3-M6/6 cells assessed as reduction in cell growth at 0.01 to 10 uM incubated for 48 hrs by SRB assay. The class given is functional, cell-based. The settings on record: dose microM 0.01-10, time 48.0 hrs.
Data set [10] relates to SK-OV-3. As to the kind of experiment: Antiproliferative activity against human SKOV3 cells assessed as reduction in cell growth at 0.01 to 10 uM incubated for 48 hrs by SRB assay. The class given is functional, cell-based. Particulars: dose microM 0.01-10, time 48.0 hrs.
For a further data set, the system named is ES2. Briefly: Antiproliferative activity against human ES-2 cells assessed as reduction in cell growth at 0.01 to 10 uM incubated for 48 hrs by SRB assay. Particulars: dose microM 0.01-10, time 48.0 hrs. The format is functional, cell-based.
In data set [11] the test system is HeLa. As to the kind of experiment: Antiproliferative activity against human HeLa cells assessed as reduction in cell viability incubated for 8 hrs by sulforhodamine B assay. The class given is functional. Particulars: read-out: LC50 (the source's name).
The nature of data set [12]: Selectivity ratio of antiproliferative activity against human SKOV3-M6/6 cells transfected with MDR1 to antiproliferative activity against human SKOV3 cells measured after 48 hrs by sulforhodamine B assay. The class given is functional.
In the next data set the test system is MDA-MB-453. As to the kind of experiment: Cytotoxicity against human MDA-MB-453 cells assessed as reduction in cell viability measured after 48 hrs by sulforhodamine B assay. The class given is functional. The gist of the method: as §2
Data set [13] can be described thus: Selectivity index, ratio of LC50 for human HeLa cells to LC50 for human HCC1937 cells measured after 48 hrs by sulforhodamine B assay. The format is functional.
The next data set relates to MCF-10A. As to the kind of experiment: Cytotoxicity against human MCF10A cells assessed as reduction in cell viability measured after 48 hrs by sulforhodamine B assay. The format is cell-based. The gist of the method:
as §2

The subject of data set [14] is HeLa. Briefly: Antiproliferative activity against human HeLa cells assessed as reduction in cell growth incubated for 8 hrs by trypan blue exclusion assay. The format is functional, cell-based. The essentials: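 HeLa viability was followed during the first 8 h of treatment by trypan blue exclusion.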
Data set [15] concerns HeLa. Briefly: Inhibition of colony formation in human HeLa cells at 1.4 uM treated for 8 hrs followed by compound washout and measured after 11 days by crystal violet staining based assay. The format is functional. The essentials:
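HeLa cells were treated for 8 h with 1.4 μM compound or EtOH vehicle, then the drug was washed out. Colonies were scored 11 days after removal. Groups were compared with vehicle by 1-way ANOVA with Dunnett's post hoc test.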

Calls of active or inactive are those of the source. The rule behind the calls is not given here.

`C[C@]12CC=CC[C@@H]1CC[C@@H]1[C@@H]2CC[C@]2(C)C(=O)C=C[C@@H]12`: in the data set on HeLa [1], the GI50 (as a rule, the concentration giving 50% growth inhibition) came out at 470 nM. Besides, the TGI (commonly the concentration at which net growth stops) in the data set with HeLa [1] was found to be 720 nM. Besides, the CC100 in the data set on BT-549 [2] came out at 1 µM. Further, the CC50 in the data set with MDA-MB-231 (read-out: LC50 (the source's name)) came out at 1920 nM; in the data set on HCC1937, 1390 nM; in the data set with HeLa [7], 1070 nM; with BT-549 [8], 610 nM. Further, the result at Tubulin (Homo sapiens) [3] and on Tubulin (Homo sapiens) [5] was inactive. Moreover, in the data set filed under Sus scrofa [4], the inhibition (usually how much of the control response was suppressed) was “Dose-dependent effect”. Further, in the data set filed under Sus scrofa [6], the inhibition result is “Active”.
Regarding `CC(=O)O[C@H]1[C@H]2[C@H]([C@@H]3[C@@H](O)[C@@H]4[C@H]([C@H](C)[C@H]5O[C@]56OC(=O)[C@@](C)(O)[C@]46C)[C@@]3(C)[C@H]1OC(C)=O)[C@@H](O)C(=O)[C@H]1C[C@@H]3O[C@@H]3[C@H](OC(C)=O)[C@]21C`, the outcome with OVCAR-5, in the data set on SK-OV-3 [9], in the data set with SK-OV-3 [10] and in the data set on ES2 was Active.
In the case of `C[C@]12C[C@H]3O[C@H]3C[C@@H]1CC[C@H]1[C@@H]3[C@@H]4O[C@@H]4C(=O)[C@@]3(C)CC[C@@H]12`, the CC50 in the data set on HeLa [11] is 1400 nM; in the data set on HCC1937 it was 470 nM; with HeLa [7] it was 1090 nM; with BT-549 [8] it was 1070 nM. For the same compound, the Ratio in data set [12] was determined as 5. Also, the result with OVCAR-5, in the data set on SK-OV-3 [9], in the data set on SK-OV-3 [10] and in the data set with ES2 was Active. Besides, in the data set on HeLa [1], the GI50 was determined as 520 nM. For the same compound, in the data set with HeLa [1], the TGI was found to be 740 nM. The values for the LC50 (concentration killing 50% of cells) with MDA-MB-453 and in the data set with MDA-MB-231 were 740 nM and 2500 nM, respectively. In data set [13], the RatioLC50 amounted to 2. Also, in the data set on MCF-10A, the LC50 (commonly the concentration that kills 50% of the test population) was greater than 50000 nM. Also, in the data set filed under Sus scrofa [6], the inhibition result was “inactive”. For the same compound, the outcome in the data set with HeLa [14] was inactive. The same compound registered an inhibition at 1.4 µM in the data set with HeLa [15] of 100%.
Consider `C[C@]12CCC(=O)C[C@@H]1CC[C@H]1[C@@H]3[C@@H]4O[C@@H]4C(=O)[C@@]3(C)CC[C@@H]12`, for which the GI50 in the data set with HeLa [1] stood at 1000 nM. For the same compound, the TGI with HeLa [1] came to 1400 nM. Also, the LC50 (concentration killing 50% of cells) was determined as 1010 nM in the data set on MDA-MB-453 and 1230 nM with MDA-MB-231. Moreover, the RatioLC50 in [13] is 2. The results for the CC50 in the data set with HCC1937, in the data set with HeLa [7] and in the data set with BT-549 [8] were 700 nM, 1900 nM and 1340 nM, respectively.
For the compound `CC(=O)O[C@H]1C(=O)[C@@]2(C)[C@H]([C@H](OC(=O)c3ccccc3)[C@]3(O)C[C@H](OC(=O)[C@H](O)[C@@H](NC(=O)c4ccccc4)c4ccccc4)C(C)=C1C3(C)C)[C@]1(OC(C)=O)CO[C@@H]1C[C@@H]2O` [PACLITAXEL], the Ratio in data set [12] was 25. Also, the outcome with OVCAR-5, in the data set with SK-OV-3 [9], in the data set on SK-OV-3 [10], at Tubulin (Homo sapiens) [5] and in the data set with ES2 was Active.
For `C[C@]12CC[C@H](O)C[C@@H]1CC[C@H]1[C@@H]3[C@@H]4O[C@@H]4C(=O)[C@@]3(C)CC[C@@H]12`, the GI50 in the data set with HeLa [1] came to 1300 nM. Also, the TGI in the data set with HeLa [1] came to 1800 nM. Moreover, the LC50 (concentration killing 50% of cells) in the data set on MDA-MB-453 was determined as 1080 nM; with MDA-MB-231, 1400 nM. Besides, the RatioLC50 in data set [13] is 2. In addition, the CC50 came out at 820 nM in the data set on HCC1937, 2200 nM with HeLa [7] and 1430 nM in the data set on BT-549 [8].
